Reference: ChEMBL document CHEMBL3621120, “Discovery of ((4-(5-(Cyclopropylcarbamoyl)-2-methylphenylamino)-5-methylpyrrolo[1,2-f][1,2,4]triazine-6-carbonyl)(propyl)carbamoyloxy)methyl-2-(4-(phosphonooxy)phenyl)acetate (BMS-751324), a Clinical Prodrug of p38α MAP Kinase Inhibitor” (J Med Chem, 2015)
Values after ≈ are worked out from the molar mass of the structure shown.

What was measured:
[1] = molecular target: T1, Alkaline phosphatase, placental type (Homo sapiens, UniProt P05187); test: Stability assessed as human placental ALP-mediated drug degradation by measuring compound remaining level in pH 7.5 tris buffer at 10 uM incubated for 0.25 hrs in presence of HALT phosphatase inhibitor cocktail by LC/MS/MS method; format: ADME; conditions: pH 7.5, with HALT phosphatase inhibitor cocktail, read-out: Stability
T1 sequence (P05187 whole entry): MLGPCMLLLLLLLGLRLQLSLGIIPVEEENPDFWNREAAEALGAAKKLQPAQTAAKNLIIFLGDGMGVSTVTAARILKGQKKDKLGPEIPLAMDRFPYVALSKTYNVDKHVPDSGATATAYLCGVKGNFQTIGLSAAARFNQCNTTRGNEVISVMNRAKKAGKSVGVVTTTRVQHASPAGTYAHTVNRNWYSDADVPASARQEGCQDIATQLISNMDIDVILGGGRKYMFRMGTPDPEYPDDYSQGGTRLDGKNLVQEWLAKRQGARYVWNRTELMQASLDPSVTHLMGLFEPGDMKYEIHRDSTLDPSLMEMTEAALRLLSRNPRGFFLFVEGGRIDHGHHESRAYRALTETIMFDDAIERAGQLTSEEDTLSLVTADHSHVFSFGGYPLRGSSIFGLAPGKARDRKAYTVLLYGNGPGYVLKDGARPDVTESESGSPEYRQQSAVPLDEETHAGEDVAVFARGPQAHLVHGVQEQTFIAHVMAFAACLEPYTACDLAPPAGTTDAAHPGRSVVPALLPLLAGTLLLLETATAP
Summary of the method: (§1)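 Human placental alkaline phosphatase (1 unit/mL) incubated with compound at 10 µM in 89 mM tris buffer, pH 7.5, 37 °C; reactions in triplicate started by compound addition, sampled at 0, 15, 30, 60 min. For inhibition, HALT phosphatase inhibitor cocktail (100x dilution) added before compound. Samples quenched into EDTA, acetonitrile added, centrifuged, remaining compound measured by LC/MS/MS.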

[2] = system: Rattus norvegicus; test: Bioavailability in Sprague-Dawley rat assessed as plasma BMS-582949 level at 10 mg/kg, po dose equivalent to BMS-582949 after 24 hrs by LC/MS/MS method; format: ADME, organism-based; conditions: in vivo
[3] = system: Rattus norvegicus; test: Cmax in Sprague-Dawley rat assessed as plasma BMS-582949 level at 10 mg/kg, po dose equivalent to BMS-582949 after 24 hrs by LC/MS/MS method; format: ADME, organism-based; set-up: dose 10 mg/kg, route oral; conditions: in vivo
[4] = system: Cynomolgus monkey; test: Bioavailability in cynomolgus monkey assessed as plasma BMS-582949 level at 10 mg/kg, po dose equivalent to BMS-582949 after 24 hrs by LC/MS/MS method; format: ADME, organism-based, Macaca fascicularis; conditions: in vivo
Summary of the method: (§2)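 Three overnight-fasted male cynomolgus monkeys (4.2-5.2 kg) given prodrug by oral gavage at 10 or 30 mg/kg, 5 mL/kg methocel suspension, one-week washout between doses. Femoral artery blood pre-dose and 0.25-24 h post-dose; plasma (centrifuged 4 °C) stored -20 °C and analysed by LC/MS/MS for parent.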

[5] = molecular target: T2, Liver carboxylesterase (Sus scrofa, UniProt Q29550); test: Stability assessed as porcine liver esterase-mediated drug degradation by measuring compound remaining level in pH 7.4 potassium phosphate buffer at 10 uM incubated for 0.25 hrs by LC/MS/MS; format: ADME, tissue-based; conditions: pig, read-out: Stability
T2 sequence (Q29550 whole entry): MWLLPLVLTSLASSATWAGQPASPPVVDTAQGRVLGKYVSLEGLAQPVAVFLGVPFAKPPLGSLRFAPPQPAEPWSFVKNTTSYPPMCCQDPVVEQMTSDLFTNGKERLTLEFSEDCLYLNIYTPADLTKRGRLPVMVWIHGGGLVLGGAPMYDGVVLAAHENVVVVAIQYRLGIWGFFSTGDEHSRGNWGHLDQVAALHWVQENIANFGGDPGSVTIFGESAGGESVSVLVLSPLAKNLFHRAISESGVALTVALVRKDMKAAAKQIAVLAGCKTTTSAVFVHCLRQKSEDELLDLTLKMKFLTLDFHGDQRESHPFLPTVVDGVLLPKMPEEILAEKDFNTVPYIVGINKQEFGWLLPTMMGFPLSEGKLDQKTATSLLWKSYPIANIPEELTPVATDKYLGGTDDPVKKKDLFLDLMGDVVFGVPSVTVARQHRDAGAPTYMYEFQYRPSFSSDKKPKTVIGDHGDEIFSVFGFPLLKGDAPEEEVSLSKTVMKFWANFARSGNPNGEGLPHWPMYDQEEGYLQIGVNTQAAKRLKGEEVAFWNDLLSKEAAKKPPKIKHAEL
Summary of the method: (§3)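 Porcine liver esterase with substrate at 10 µM in 89 mM potassium phosphate pH 7.4, 37 °C. Reaction started by adding compound. Aliquots taken at 0, 15, 30 and 60 min and quenched with acetonitrile. After centrifugation at 4 °C, percent remaining quantified by LC/MS/MS.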

[6] = molecular target: T2, Liver carboxylesterase; test: Stability assessed as porcine liver esterase-mediated drug degradation by measuring compound remaining level in pH 7.4 potassium phosphate buffer at 10 uM incubated for 0.5 hrs by LC/MS/MS; format: ADME, tissue-based; conditions: pig, read-out: Stability; summary of the method: as §3
[7] = system: Rattus norvegicus; test: Inhibition of LPS-induced TNFalpha level in Lewis rat at 0.03 to 10 mg/kg, po dose equivalent to BMS-582949 dosed 1 hr before LPS challenge and measured 90 mins post LPS challenge by ELISA method; format: functional
Summary of the method: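 Male Lewis rats (200-250 g) dosed orally 1 h before IP injection of 10ug E. coli O111:B4 LPS in 1.0 mL sterile saline; prodrug as suspension in 0.75% Methocel, 0.1% Tween 80, parent in PEG 300, controls given vehicle. Blood taken 90 min after LPS; serum TNF measured by ELISA; ED50 expressed as parent equivalent.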

[8] = Solubility of the compound in pH 1.2 solution at room temperature; format: physicochemical
[9] = molecular target: T1, Alkaline phosphatase, placental type; test: Stability assessed as human placental ALP-mediated drug degradation by measuring compound remaining level in pH 7.5 tris buffer at 10 uM incubated for 0.5 hrs in presence of HALT phosphatase inhibitor cocktail by LC/MS/MS method; format: ADME; conditions: pH 7.5, with HALT phosphatase inhibitor cocktail, read-out: Stability; summary of the method: as §1
[10] = molecular target: T1, Alkaline phosphatase, placental type; test: Stability assessed as human placental ALP-mediated drug degradation by measuring compound remaining level in pH 7.5 tris buffer at 10 uM incubated for 1 hr in presence of HALT phosphatase inhibitor cocktail by LC/MS/MS method; format: ADME; conditions: pH 7.5, with HALT phosphatase inhibitor cocktail
Summary of the method: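 Human placental ALP (1 unit/mL) with HALT phosphatase inhibitor cocktail at 100x dilution, added before the test compound (10 µM). Buffer 89 mM tris pH 7.5, 37 °C, triplicate. Sampled at 0, 15, 30 and 60 min, quenched with EDTA and acetonitrile, centrifuged, and percent remaining determined by LC/MS/MS.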

[11] = molecular target: T1, Alkaline phosphatase, placental type; test: Stability assessed as human placental ALP-mediated drug degradation by measuring compound remaining level in pH 7.5 tris buffer at 10 uM incubated for 1 hr by LC/MS/MS method; format: ADME; conditions: read-out: Stability
Summary of the method: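 Human placental ALP at 1 unit/mL, test compound at 10 µM in 89 mM tris pH 7.5, 37 °C. Run in triplicate, started by adding compound. Aliquots taken at 0, 15, 30 and 60 min and quenched into 10 mM EDTA plus acetonitrile. After centrifugation at 4 °C, percent remaining measured by LC/MS/MS.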

[12] = system: Rattus norvegicus; test: Bioavailability in Sprague-Dawley rat assessed as plasma BMS-582949 level at 100 mg/kg, po dose equivalent to BMS-582949 after 24 hrs by LC/MS/MS method; format: ADME, organism-based; conditions: in vivo
[13] = system: Rattus norvegicus; test: AUC in Sprague-Dawley rat assessed as plasma BMS-582949 level at 10 mg/kg, po dose equivalent to BMS-582949 after 24 hrs by LC/MS/MS method; format: ADME, organism-based; set-up: time < 24 hr, dose 10 mg/kg, route oral; conditions: in vivo
[14] = Stability in pH 1.1 solution assessed as half-life at 37 degC; format: physicochemical
[15] = system: Cynomolgus monkey; test: Cmax in cynomolgus monkey assessed as plasma BMS-582949 level at 10 mg/kg, po dose equivalent to BMS-582949 after 24 hrs by LC/MS/MS method; format: ADME, organism-based, Macaca fascicularis; set-up: dose 10 mg/kg, route oral; conditions: in vivo; summary of the method: as §2
[16] = system: Rattus norvegicus; test: AUC in Sprague-Dawley rat assessed as plasma BMS-582949 level at 1 mg/kg, po dose equivalent to BMS-582949 after 24 hrs by LC/MS/MS method; format: ADME, organism-based; set-up: time < 24 hr, dose 1 mg/kg, route oral; conditions: in vivo
[17] = system: Rattus norvegicus; test: Cmax in Sprague-Dawley rat assessed as plasma BMS-582949 level at 100 mg/kg, po dose equivalent to BMS-582949 after 24 hrs by LC/MS/MS method; format: ADME, organism-based; set-up: dose 100 mg/kg, route oral; conditions: in vivo

CCCN(C(=O)OCOC(=O)Cc1ccc(OP(=O)(O)O)cc1)C(=O)c1cn2ncnc(Nc3cc(C(=O)NC4CC4)ccc3C)c2c1C
remaining at 0.25 h, 10 µM [1]: 100%
F [2]: 103%
Cmax [3]: 18 µM
F [4]: 51%
remaining at 0.25 h, 10 µM [5]: 100%
remaining at 0.5 h, 10 µM [6]: 100%
ED50 [7]: 0.89 mg
inhibition [7]: Dose-dependent effect
solubility [8]: 100 µg/mL (≈ 144 µM)
remaining at 0.5 h, 10 µM [9]: 94%
remaining at 1 h, 10 µM [10]: 64.5%
remaining at 1 h, 10 µM [11]: 10.9%
F [12]: 115%
AUC [13]: 78 µM·h
half-life [14]: 21 h
Cmax [15]: 12 µM
AUC [16]: 3.1 µM·h
Cmax [17]: 122 µM
